# Results published in ChEMBL document CHEMBL1157660, “Synthesis and biological evaluation of 2',5'-dimethoxychalcone derivatives as microtubule-targeted anticancer agents” (Bioorg Med Chem, 2010).
# Active and inactive are the calls of the source. No cut-off for these calls is given here.
# Assays:
# [1] = Cytotoxicity against human NTUB1 cells after 72 hrs by MTT assay; format: functional, cell-based; conditions: NTUB1, 72 h
# Summary of the method: (§1)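 MTT assay: 1800 cells/well plated, overnight at 37 °C, then graded concentrations for 72 h at 37 °C. MTT added for 3 h, plates centrifuged, formazan dissolved in DMSO, absorbance read at 540 nm. Viability as percent of control; IC50 by median-effect analysis, mean ± SD. Cells grown in RPMI 1640 with 10% FBS.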
# PC-3 [2] = test: Cytotoxicity against human PC3 cells after 72 hrs by MTT assay; format: functional, cell-based; conditions: PC-3, 72 h; summary of the method: as §1
# [3] = Cell cycle arrest in human NTUB1 cells assessed as accumulation at G1 phase at 1 uM after 24 hrs by propidium iodide staining-based FACS analysis; format: functional
# Summary of the method: (§2)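 Cells (6×10^5 plated) treated 24 h; 20 µM cisplatin as reference, medium-only control. Harvested by trypsinization, PBS-washed, fixed overnight in ice-cold methanol at −20 °C. Stained 30 min at room temperature in PBS with 50 µg/mL propidium iodide plus 50 µg/mL RNase A. DNA content by FACScan flow cytometry; sub-G1 taken as apoptosis. Representative of three independent experiments.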
# [4] = Cell cycle arrest in human NTUB1 cells assessed as accumulation at sub-G1 phase at 3 uM after 24 hrs by propidium iodide staining-based FACS analysis; format: functional; summary of the method: as §2
# [5] = Cell cycle arrest in human NTUB1 cells assessed as accumulation at G2/M phase at 1 uM after 24 hrs by propidium iodide staining-based FACS analysis; format: functional; summary of the method: as §2
# PC-3 [6] = test: Cell cycle arrest in human PC3 cells assessed as accumulation at sub-G1 phase at 3 uM after 24 hrs by propidium iodide staining-based FACS analysis; format: functional; summary of the method: as §2
# [7] = Cell cycle arrest in human NTUB1 cells assessed as accumulation at sub-G1 phase at 1 uM after 24 hrs by propidium iodide staining-based FACS analysis; format: functional; summary of the method: as §2
# [8] = Cell cycle arrest in human NTUB1 cells assessed as accumulation at G2/M phase at 3 uM after 24 hrs by propidium iodide staining-based FACS analysis; format: functional; summary of the method: as §2
# PC-3 [9] = test: Cell cycle arrest in human PC3 cells assessed as accumulation at S phase at 3 uM after 24 hrs by propidium iodide staining-based FACS analysis; format: functional; summary of the method: as §2
# [10] = Cell cycle arrest in human NTUB1 cells assessed as accumulation at S phase at 3 uM after 24 hrs by propidium iodide staining-based FACS analysis; format: functional; summary of the method: as §2
# [11] = Cell cycle arrest in human NTUB1 cells assessed as accumulation at G1 phase at 3 uM after 24 hrs by propidium iodide staining-based FACS analysis; format: functional; summary of the method: as §2
# [12] = Cell cycle arrest in human NTUB1 cells assessed as accumulation at S phase at 1 uM after 24 hrs by propidium iodide staining-based FACS analysis; format: functional; summary of the method: as §2
# PC-3 [13] = test: Cell cycle arrest in human PC3 cells assessed as accumulation at G1 phase at 3 uM after 24 hrs by propidium iodide staining-based FACS analysis; format: functional; summary of the method: as §2
# PC-3 [14] = test: Cell cycle arrest in human PC3 cells assessed as accumulation at G1 phase at 1 uM after 24 hrs by propidium iodide staining-based FACS analysis; format: functional; summary of the method: as §2
# PC-3 [15] = test: Cell cycle arrest in human PC3 cells assessed as accumulation at sub-G1 phase at 1 uM after 24 hrs by propidium iodide staining-based FACS analysis; format: functional; summary of the method: as §2
# PC-3 [16] = test: Cell cycle arrest in human PC3 cells assessed as accumulation at S phase at 1 uM after 24 hrs by propidium iodide staining-based FACS analysis; format: functional; summary of the method: as §2
# PC-3 [17] = test: Cell cycle arrest in human PC3 cells assessed as accumulation at G2/M phase at 3 uM after 24 hrs by propidium iodide staining-based FACS analysis; format: functional; summary of the method: as §2
# PC-3 [18] = test: Cell cycle arrest in human PC3 cells assessed as accumulation at G2/M phase at 1 uM after 24 hrs by propidium iodide staining-based FACS analysis; format: functional; summary of the method: as §2
# NTUB1 [19] = test: Antimitotic activity in human NTUB1 cells assessed as accumulation of mitotic arrest cells at 0.3 to 1 uM after 24 hrs by DAPI staining-based microscopic analysis; format: functional, cell-based
# Summary of the method: (§3)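 NTUB1 cells seeded on serum-coated coverslips (10⁵ cells/well), incubated overnight, then treated 24 h. Fixed in 2% formaldehyde/PBS 20 min and permeabilized in cold methanol 3 min. Stained overnight with anti-α-tubulin primary, then rhodamine goat anti-rabbit secondary with 1 µg/mL DAPI for 1 h at room temperature. Mounted in 80% glycerol/PBS and examined by fluorescence microscopy; untreated medium control.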
# NTUB1 [20] = test: Stabilization GDP-bound alpha-tubulin in human NTUB1 cells assessed as microtubule disassembly at 10 uM after 6 hrs by Western blot analysis; format: cell-based
# Summary of the method: (§4)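 NTUB1 cells (1×10^6 per dish) treated 6 h; 500 nM paclitaxel reference. Lysed in Tris-HCl pH 6.8 buffer with MgCl2, EGTA, 0.5% NP-40 and protease/phosphatase inhibitors. Centrifuged 15,000g, 10 min, 4 °C to separate soluble (supernatant) from polymerized (pellet) tubulin. Fractions run on 10% SDS-PAGE and immunoblotted for α-tubulin, β-actin as control, chemiluminescent detection.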
# NTUB1 [21] = test: Stabilization GDP-bound alpha-tubulin in human NTUB1 cells assessed as microtubule disassembly at 50 to 100 uM after 6 hrs by Western blot analysis; format: cell-based; summary of the method: as §4
# NTUB1 [22] = test: Antimitotic activity in human NTUB1 cells assessed as appearance of rounded and dead cells at 0.3 to 3 uM after 24 hrs; format: functional, cell-based
# Summary of the method: (§5)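 NTUB1 cells at 7×10^5 cells per 10 cm dish, treated 24 h; medium-only control. Cell rounding and death scored by light-microscopic morphology.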
# NTUB1 [23] = test: Inhibition of alpha-tubulin assembly in human NTUB1 cells at 0.3 to 1 uM after 24 hrs by DAPI staining-based microscopic analysis; format: cell-based; summary of the method: as §3
# NTUB1 [24] = test: Stabilization GDP-bound alpha-tubulin in human NTUB1 cells assessed as microtubule disassembly at 500 nM after 6 hrs by Western blot analysis; format: cell-based; summary of the method: as §4
# NTUB1 [25] = test: Inhibition of alpha-tubulin assembly in human NTUB1 cells at 10 to 100 uM after 6 hrs by Western blot analysis; format: cell-based; summary of the method: as §4
# NTUB1 [26] = test: Antimitotic activity in human NTUB1 cells assessed as appearance of rounded and dead cells at 10 nM after 24 hrs; format: functional, cell-based; summary of the method: as §5
# NTUB1 [27] = test: Antimitotic activity in human NTUB1 cells assessed as accumulation of mitotic arrest cells at 10 nM after 24 hrs by DAPI staining-based microscopic analysis; format: functional, cell-based; summary of the method: as §3
# NTUB1 [28] = test: Inhibition of alpha-tubulin assembly in human NTUB1 cells at 10 nM after 24 hrs by DAPI staining-based microscopic analysis; format: cell-based; summary of the method: as §3
smiles,measurement,setting,value
CCCOC(=O)c1ccc(/C=C/C(=O)c2cc(OC)ccc2OC)cc1,IC50,[1],6.01 µM
same,IC50,PC-3 [2],26.9 µM
CCNC(=O)c1ccc(/C=C/C(=O)c2cc(OC)ccc2OC)cc1,IC50,[1],3.76 µM
same,IC50,PC-3 [2],4.18 µM
COc1ccc(OC)c(C(=O)/C=C/c2ccc(C(=O)N(C)C)cc2)c1,IC50,[1],3.89 µM
same,IC50,PC-3 [2],4.58 µM
COc1ccc(OC)c(C(=O)/C=C/c2ccc(C(=O)O)cc2)c1,IC50,[1],5.7 µM
same,IC50,PC-3 [2],7.24 µM
COc1ccc(OC)c(C(=O)/C=C/c2ccc(C(=O)N(C)CCO)cc2)c1,IC50,[1],4.42 µM
same,IC50,PC-3 [2],5.75 µM
COc1ccc(OC)c(C(=O)/C=C/c2ccc(C(=O)OC(C)C)cc2)c1,IC50,[1],4.42 µM
same,IC50,PC-3 [2],6.74 µM
COc1ccc(OC)c(C(=O)/C=C/c2ccc(C(=O)NC(C)C)cc2)c1,Activity,[3],44.9%
same,Activity,[4],30.3%
same,Activity,[5],22.6%
same,Activity,PC-3 [6],14.26%
same,IC50,[1],1.97 µM
same,Activity,[7],1.84%
same,Activity,[8],24.2%
same,Activity,PC-3 [9],16.09%
same,Activity,[10],21.2%
same,Activity,[11],22.3%
same,Activity,[12],27.2%
same,Activity,PC-3 [13],36.73%
same,Activity,PC-3 [14],38.85%
same,Activity,PC-3 [15],9.25%
same,Activity,PC-3 [16],25.83%
same,Activity,PC-3 [17],25.43%
same,IC50,PC-3 [2],1.58 µM
same,Activity,PC-3 [18],19.22%
CCCNC(=O)c1ccc(/C=C/C(=O)c2cc(OC)ccc2OC)cc1,IC50,[1],2.26 µM
same,IC50,PC-3 [2],1.5 µM
CCOC(=O)c1ccc(/C=C/C(=O)c2cc(OC)ccc2OC)cc1,IC50,[1],4.49 µM
same,IC50,PC-3 [2],5.7 µM
COc1ccc(OC)c(C(=O)/C=C/c2ccc(C(=O)N3CCCC3)cc2)c1,Activity,[3],46.6%
same,Activity,[4],61%
same,Activity,NTUB1 [19],Active
same,Activity,[5],20.4%
same,Activity,NTUB1 [20],inactive
same,Activity,NTUB1 [21],Dose-dependent effect
same,Activity,PC-3 [6],24.45%
same,IC50,[1],1.26 µM
same,Activity,NTUB1 [22],Active
same,Activity,[7],2.16%
same,Activity,[8],18.3%
same,Activity,PC-3 [9],21.83%
same,Activity,[10],11.3%
same,inhibition,NTUB1 [23],Active
same,Activity,[11],7.03%
same,Activity,[12],28.8%
same,Activity,NTUB1 [24],Active
same,inhibition,NTUB1 [25],inactive
same,Activity,PC-3 [13],18.44%
same,Activity,PC-3 [14],45.81%
same,Activity,PC-3 [15],7.8%
same,Activity,PC-3 [16],25.28%
same,Activity,PC-3 [17],27.69%
same,IC50,PC-3 [2],0.53 µM
same,Activity,PC-3 [18],14.02%
COc1ccc(OC)c(C(=O)/C=C/c2ccc(C(=O)OCc3ccccc3)cc2)c1,IC50,[1],13.3 µM
same,IC50,PC-3 [2],17.9 µM
COc1ccc(OC)c(C(=O)/C=C/c2ccc(C(=O)O)s2)c1,IC50,[1],> 50 µM
COc1ccc(OC)c(C(=O)/C=C/c2ccc(C(=O)OCC=C(C)C)cc2)c1,IC50,[1],13.4 µM
same,IC50,PC-3 [2],> 50 µM
CCN(CC)C(=O)c1ccc(/C=C/C(=O)c2cc(OC)ccc2OC)cc1,IC50,[1],2.69 µM
same,IC50,PC-3 [2],3.79 µM
COc1ccc(OC)c(C(/C=C/c2ccc(C(=O)NC3CC3)cc2)=N/C2CC2)c1,IC50,[1],3.57 µM
same,IC50,PC-3 [2],4.26 µM
CNC(=O)c1ccc(/C=C/C(=O)c2cc(OC)ccc2OC)cc1,IC50,[1],2.2 µM
same,IC50,PC-3 [2],2.13 µM
COC(=O)c1ccc(/C=C/C(=O)c2cc(OC)ccc2OC)cc1,IC50,[1],3.51 µM
same,IC50,PC-3 [2],4.85 µM
COc1ccc(OC)c(C(=O)/C=C/c2ccc(C(=O)NC3CCCCC3)cc2)c1,IC50,[1],2.25 µM
same,IC50,PC-3 [2],6.3 µM
CC(=O)O[C@H]1C(=O)[C@@]2(C)[C@H]([C@H](OC(=O)c3ccccc3)[C@]3(O)C[C@H](OC(=O)[C@H](O)[C@@H](NC(=O)c4ccccc4)c4ccccc4)C(C)=C1C3(C)C)[C@]1(OC(C)=O)CO[C@@H]1C[C@@H]2O,Activity,NTUB1 [26],Active
same,Activity,NTUB1 [27],Active
same,inhibition,NTUB1 [28],inactive
